RAM network inh: inhibitors of the yeast RAM network, primary screen, dse1pr::URA3 reporter, 5-FOA selection. S. cerevisiae dse1pr::URA3 reporter, 5-FOA growth OD615, 2 d; analog-sensitive cbk1-as2 kinase mutant strain. inhibition, % at 50 µM. actives 1.8% (n = 190,000). AID 868, 2007;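 active means inhibition above a set limit, 3 SD over mean compound inhibition, cut at about 8.4% in these data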;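 further: 0% = DMSO-only wells with no growth and 100% = 10 µM 1-NA-PP1 full growth; inhibition rescues growth on 5-FOA so higher OD means more RAM inhibition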
WT yeast gro inh: growth inhibition of WT strain, primary screen, mitochondrial fusion inhibitor project, WT and mutant strains, chemical genetic. mitochondrial fusion phenotypic screen. inhibition, % at 10 µM. actives 2.1% (n = 190,000). AID 1362, 2008; in the data active means inhibition above about 58%; tested in S. cerevisiae
NPY-Y1 PAM-ag: NPY-Y1 receptor potentiators or agonists, primary screen, cell-based; Neuropeptide Y receptor type 1 (Homo sapiens), P25929; NPY-Y1 expressing cells, potentiator/agonist activation; actives 0.37% (n = 220,000); AID 1304, 2008; activation, % at 3.6 µM; in the data active means activation above about 33%, passing the limit was not always enough;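 further: cells stimulated with NPY at EC10 then isoproterenol at EC100; 0% = low agonist plus stimulus and 100% = saturating agonist plus stimulus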
NPY2 pot ag: NPY-Y2 potentiators or agonists, primary screen, cell-based | AID 1359, 2008 | actives 0.45% (n = 220,000) | Neuropeptide Y receptor type 2 (Homo sapiens), P49146 | cells expressing NPY-Y2, potentiator/agonist read-out | activation, % at 3.6 µM; in the data active means activation above about 27%;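 further: cells stimulated with NPY near EC25 plus isoproterenol at EC100; 0% = vehicle plus submaximal agonist and 100% = vehicle plus saturating agonist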
Target sequence (P49146 whole entry, looked up): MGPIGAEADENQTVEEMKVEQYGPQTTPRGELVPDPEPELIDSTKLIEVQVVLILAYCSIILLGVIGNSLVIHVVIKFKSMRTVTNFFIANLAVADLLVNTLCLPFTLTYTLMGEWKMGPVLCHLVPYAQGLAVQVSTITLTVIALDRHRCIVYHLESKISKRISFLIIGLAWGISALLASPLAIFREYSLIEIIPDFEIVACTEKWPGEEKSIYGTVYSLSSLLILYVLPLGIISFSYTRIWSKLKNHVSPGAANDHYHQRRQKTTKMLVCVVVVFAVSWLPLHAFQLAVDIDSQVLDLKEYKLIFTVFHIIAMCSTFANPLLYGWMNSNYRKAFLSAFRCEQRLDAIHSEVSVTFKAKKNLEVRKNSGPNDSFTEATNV
NPY-Y2 antag: NPY-Y2 receptor antagonists, primary screen, cell-based. Neuropeptide Y receptor type 2 (Homo sapiens), P49146. actives 0.99% (n = 140,000). inhibition, % at 2.7 µM. NPY-Y2 expressing cells, antagonist mode; in the data active means inhibition above about 17%;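 further: 0% = vehicle with agonist challenge and 100% = reference antagonist with challenge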
NPY-Y1 antag: NPY-Y1 receptor antagonists, primary screen, cell-based; AID 1040, 2008; actives 1% (n = 200,000); Neuropeptide Y receptor type 1 (Homo sapiens), P25929; HEK293-CNG Y1 cells, membrane potential fluorescence; NPY at EC95, then isoproterenol; inhibition, % at 3.6 µM;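 active means inhibition above the campaign mean inhibition of all tested compounds plus 3 SD, cut at about 20% in these data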;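 further: 0% = DMSO wells given NPY plus isoproterenol and 100% = isoproterenol alone without NPY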
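Assay system: HEK293 cells with Y1 receptor plus CNG channel | Probe or stimulus: NPY (25 nM), isoproterenol (1 µM), Ro 20-1724 (25 µM) | Timing: Compound incubation 1 h at room temperature, readout 45 min post-stimulation | Measured by: Membrane-potential fluorescent dye readout | Benchmarks: High control isoproterenol alone, low control NPY with isoproterenol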
Starred values were filed as active, the others as inactive; nt = no result given. Compounds with a hit are over-represented: about 4.9% of the library has one in this group of screens.

SMILES	RAM network inh	WT yeast gro inh	NPY-Y1 PAM-ag	NPY2 pot ag	NPY-Y2 antag	NPY-Y1 antag
FC(F)(F)c1cccc(N2CCN(C(=S)NC3CCCC3)CC2)c1	1	21	11	-5	0	-1
CCC1(CC)Cc2ccccc2C(CC(=O)N2CCOCC2)=N1	0	-2	-33	0	2	4
CC1CCCC(NC(=O)Cc2ccc(Br)cc2)C1C (configuration not stated)	2	2	-27	1	6	0
CCCOc1ccc(Cc2c(Cl)nc(SC)nc2N(C)C)cc1	1	64*	-54	-14	26*	22*
Cn1cccc1/C=C(\C#N)C(N)=S	nt	nt	30	-2	nt	nt
COc1cc(CNCc2ccccn2)ccc1OCc1ccc(Cl)c(Cl)c1	-2	72*	-31	-11	nt	9
Cc1ccc(NC(=O)c2cccs2)cc1S(=O)(=O)Nc1cccc(Cl)c1	7	70*	0	7	-1	-7
COc1cc(/C=N/NC(N)=S)ccc1OCC(=O)Nc1ccc(C)c(C)c1	4	48	-6	-9	-3	-2
Cc1cc(-c2nn(-c3ccccc3F)cc2CN2CCN(c3ccccn3)CC2)c(C)s1	0	66*	-11	-11	nt	9
O=C1CC(c2cccc(Br)c2)c2cc3c(cc2N1)CCC3 (configuration not stated)	-2	87*	-26	-11	9	8
COc1ccc(OC)c(NC(=O)c2ccc3nc(-c4ccccc4)c(-c4ccccc4)nc3c2)c1	6	-13	4	-1	2	0
COc1ccc(Cl)cc1NC(=O)CN(C)CC(=O)Nc1ccccc1N1CCOCC1	0	17	-4	8	nt	4
CN1c2ccccc2N(C)C1(C)c1ccccc1	4	17	-14	3	-1	-2
CC1CC/C(=C\c2ccc3c(c2)OCO3)C(=O)/C1=C/c1ccc2c(c1)OCO2 (configuration not stated)	10*	27	-5	-1	5	11
Cc1cccc(-c2noc(CCC(=O)NCc3ccccc3)n2)c1	-1	9	-46	-25	11	8
NC(=O)c1ccsc1NC(=O)COC(=O)Cc1cccc2ccccc12	4	78*	-26	13	4	2
CC1=NN(c2nc(-c3ccc(C)cc3)cs2)C(=O)C1N=Nc1ccc2ccccc2c1 (configuration not stated)	11*	17	2	9	2	-1
COC(=O)Nc1ncc(CN2CCc3ccccc3C2)s1	0	-11	-1	13	0	-3
O=C1CC(=O)N(CCNc2ncc(C(F)(F)F)cc2Cl)C(=O)N1	1	15	-6	-20	-1	0
COc1ccc(N2CCN(C(=O)CSc3nnc(-c4cc5ccccc5cc4O)n3C)CC2)cc1	1	13	86*	92*	-1	0
CCn1ccnc1CN1CCc2c([nH]c3ccccc23)C1CC(C)C (configuration not stated)	2	57	9	-9	nt	3
O=C(NCc1ccco1)C1CCN(C(=O)c2cc3sccc3n2Cc2ccc(Cl)cc2)CC1	0	61*	3	13	7	3
c1ccc(Sc2cccc3ccccc23)c(CNC2=NCCN2)c1	0	67	-6	-6	2	-1
Cc1ccc(C(=O)CSc2nc(-c3ccccc3)ccc2C#N)cc1	4	-9	6	5	7	-2
O=C1/C(=C\c2cccnc2)Sc2ccccc21	-1	15	-8	-7	8	3
COc1ccc(CSc2n[nH]c(C)n2)cc1[N+](=O)[O-]	0	12	11	1	5	2
CC(=O)Nc1ccc(S(=O)(=O)N2CCN(C)CC2)cc1	1	64*	12	-1	3	-7
O=C(Cc1csc(Nc2nc(=S)[nH]c3ccccc23)n1)NCCCN1CCN(c2ccccc2F)CC1	6	5	-14	-25	nt	11

High-throughput results as filed in PubChem BioAssay.
